ALR H2O2 inh – inhibitors of human ALR sulfhydryl oxidase, primary screen, biochemical, H2O2 detection, HRP-luminol luminescence, single point; FAD-linked sulfhydryl oxidase ALR (Homo sapiens), P55789; purified ALR, DTT oxidation; inhibition, % (no concentration beside the values); 290,000 compounds, 3.8% hits; AID 485317, 2010;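 active = mean replicate inhibition above about 79%, with every replicate also reaching it, limit read from the data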
Target sequence (P55789 whole entry, looked up): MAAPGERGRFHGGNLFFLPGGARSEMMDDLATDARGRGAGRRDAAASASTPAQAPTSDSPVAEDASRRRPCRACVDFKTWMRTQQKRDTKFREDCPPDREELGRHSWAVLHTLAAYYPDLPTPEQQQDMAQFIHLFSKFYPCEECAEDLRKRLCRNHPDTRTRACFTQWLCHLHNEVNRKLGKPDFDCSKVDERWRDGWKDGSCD
Glyco luc inh – increase of ERlucT glycosylation luciferase signal, primary screen, N-linked glycosylation inhibitor project, D54 ERlucT cells, luminescence, set 2; D54 ERlucT glycosylation luciferase reporter, 24 h; percent of 100 nM tunicamycin response; reporter increase, % at 12.5 µM; 360,000 compounds, 0.23% hits;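 active = mean luciferase reporter signal, scaled so untreated is 0 and the glycosylation-blocking control 100, at or above a set limit in every replicate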;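 also: luciferase carries N-glycosylation sites so blocking glycosylation raises the light; 0% = median of neutral control wells and 100% = median of 100 nM tunicamycin wells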
T cell HTS – modulators of CD8 T cell-vesicle binding, primary screen, mouse 2C CD8+ T cells, flow cytometry | 2C CD8+ T cell-vesicle binding; hits give low values | response (vesicle binding), % at 7 µM | 330,000 compounds, 0.068% hits | AID 2052, 2009;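 active = response, share of CD8 T cells binding vesicles, and their 90th percentile fluorescence all below set limits, cut at about 80% in these data, passing the limit was not always enough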;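 also: values below 100% mean blocked vesicle binding to the CD8+ T cells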
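Benchmarks: naked versus QL9-loaded vesicles / Assay system: purified 2C TCR transgenic mouse naive CD8+ T cells / Technique: high-throughput flow cytometry with anti-B7-1 and anti-CD8 staining / Timing: Cell–vesicle co-incubation 1.5 h at 37 °C, staining 20 min on ice / Read-out: percent CD8+ FL2 mean versus row control / Probe or stimulus: QL9-loaded Drosophila micro-vesicles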
* hit, by the source's call; i = inactive; . = no result shown. This excerpt belongs to a sample that is enriched for hits.

SMILES | ALR H2O2 inh | Glyco luc inh | T cell HTS
O=C(CSc1nc2ccccc2s1)NCc1cc([N+](=O)[O-])ccc1O | 99* | 0 | 384
CCCOC(=O)c1ccc(Oc2c(-c3ccc(O)cc3O)n[nH]c2C)cc1 | 48 | 1 | 270
COc1ccc(NC(=O)CCSCCC(=O)Nc2ccc(OC)cc2OC)c(OC)c1 | 97* | 2 | 475
CC1C(=O)NN=C1C(=O)N/N=C\c1ccc(O)cc1O (stereo not given) | 98* | 2 | 243
CCCn1c(SCC(=O)Nc2cc(C(=O)O)ccc2C)nc2sc3c(c2c1=O)CCC3 | . | 3 | 366
COc1cc(/C=C/C(=O)OCC(=O)Nc2c(C)n(C)n(-c3ccccc3)c2=O)ccc1O | 99* | -2 | 0
Nc1nnc(SCCOc2ccccc2)s1 | -1 | 2 | 420
COc1ccc(C(=O)CCC(=O)N2CCN(c3ccc(C)cc3)C(C)C2)cc1 (stereo not given) | 99* | 2 | 83
COc1cc2c(cc1OC)CN(C(=O)CCNC(=O)c1ccccc1Cl)CC2 | 9 | 3 | 286
C/C(=N/Nc1ncc(Br)cn1)c1ccc(Br)cc1 | 1 | 2 | 285
Cc1ccc(NCc2nnc(SCC(N)=O)n2CC2CCCO2)c(C)c1 (stereo not given) | 89* | -1 | 373
O=C(Nc1ccccc1)c1ccccc1CSc1ccccc1 | 7 | -3 | 270
CC(C)(C)C1CCC(C(=O)Nc2ccc(N3CCOCC3)cc2N2CCOCC2)CC1 (stereo not given) | 7 | 0 | 204
O=C(CSc1nc2ccccc2s1)NNC(=O)Nc1ccc(Cl)c(Cl)c1 | -12 | -1 | 392
Cc1nc2sccn2c(=O)c1S(=O)(=O)Nc1ccc(N2CCOCC2)cc1 | . | 0 | .
CC(C)(C)n1nnnc1C(c1cccnc1)N1CCOCC1 (stereo not given) | . | 2 | 295
Cc1c(Br)c([N+](=O)[O-])nn1C(C)C(=O)NCC1CCCO1 (stereo not given) | . | -1 | 202
COc1ccc(C2=C(C=C(C#N)C#N)C(c3ccccc3C)c3ccccc3O2)cc1OC (stereo not given) | 0 | 0 | 86
CCOC(=O)C1(C)CCCN1C(=O)c1ccc(F)c(Cl)c1 (stereo not given) | . | -1 | .
CN(C(=O)CN1C(=O)C2C3CC(C(Br)C3Br)C2C1=O)C1CCCCC1 (stereo not given) | -6 | -2 | 212
CCn1c(N)c(C(N)=O)sc1=S | 98* | 0 | 147
Cc1ccc(CN2CCCN(C)CC2)c(C)c1 | 5 | -1 | 313
Nc1nc(SCC(=O)N2CCN(c3ccccc3)CC2)n[nH]1 | 63 | 1 | 265
CC/C(=N\NS(=O)(=O)c1ccc(C)cc1)c1ccco1 | 98* | 0 | 185
Nc1nnc(SCC(=O)N2CCCCC2)s1 | . | 1 | 497
SMILES | ALR H2O2 inh | Glyco luc inh | T cell HTS
Cc1ccccc1NC(=O)CSc1nc2cc3c(cc2cc1C)CCC3 | -3 | 13 | 434
O=C(COC(=O)C1CCCCC1)Nc1ccc(N2CCCCC2)cc1 | 88* | 1 | 175
COc1ccc(OCC(=O)Nc2ccc(S(=O)(=O)Nc3cc(C)on3)cc2)cc1 | . | 0 | 45
Cc1cccc(Oc2ccc(Cl)cc2N)c1 | -10 | -2 | 185
Cc1cc(Nc2ccccc2)n(CCO)n1 | 99* | 0 | 505
O=C(O)CSc1c[nH]c2ccccc12 | 98* | -1 | 994
CCCCc1nnc(NC(=O)CSc2nc(O)c(-c3ccccc3)c(=O)[nH]2)s1 | 59 | -1 | 173
CN(CCc1ccccn1)C(=O)CCC1CCCN(C(=O)c2n[nH]c3c2CCCC3)C1 (stereo not given) | -3 | 2 | 182
COCCn1c(SCC(=O)NC2CCCCC2)nnc1-c1ccncc1 | 4 | -1 | 176
COc1ccc(NC(=O)C2CCCN2S(=O)(=O)c2ccc3c(c2)C(C)(C)C(=O)N3C)cc1 (stereo not given) | . | 1 | .
Cc1ccsc1-c1n[nH]c(=S)n1CC(C)C | 94* | 4 | 469
N#C/C(=C\c1ccc(C#N)cc1)C(=O)c1ccccc1 | 93* | 4 | 161
CCOc1ccc(S(=O)(=O)Nc2cc(Cl)ccc2O)cc1 | 28 | 3 | 170
CNC(=O)Cc1csc2ccc(C)cc12 | 3 | 1 | 730

Screens as filed in PubChem.
